Read-outs that look alike come from different tables or passages of the source.
Legend:
[1] = system: monocarboxylate transporter 1 (MCT1); settings: AZD3965 1.1 mg/kg; same mouse model; ref Dillemuth et al. [2025]; cited from earlier work
[2] = system: intracranial BT12 glioblastoma xenografts; experiment: PET imaging of mice with intracranial BT12 glioblastoma xenografts; format: in vivo, mouse; settings: for SUV in healthy brain: i.v.
Outline: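 Mice were imaged 21 days after intracranial BT12 inoculation, under 1–2% isoflurane on a heating pad. Non-contrast HRCT came first, then the tracer (4.70 ± 0.44 MBq, 0.10 ± 0.06 µg) i.v. via tail-vein cannula and 60-min dynamic list-mode PET. For blocking, the MCT1 inhibitor (1.1 mg/kg) was given i.v. 15 min before tracer. SUV was corrected for injected dose, body weight and tail/cannula residue; TBR was also derived. Data are mean ± SD, unpaired t-test.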

[3] = ref Dillemuth et al. [2025]; cited from earlier work
[4] = In vivo stability analysis; set-up: species or system mouse; settings: mice with BT12 glioblastoma, i.v.
Outline: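 After 60-min dynamic PET following tail-vein i.v. injection of the 18F-labelled peptide tracer, heparinized blood was centrifuged (2,100 × g, 5 min). Plasma was deproteinized with an equal volume of acetonitrile (14,000 × g, 3 min, RT), and fractions were gamma-counted. Protein-free plasma and acetonitrile-extracted brain homogenate were run on radio-HPLC (C18, 0.1% TFA water/acetonitrile, 12–80% B gradient). Peaks were assigned by reference retention times and co-injection.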

[5] = Ex vivo biodistribution in mice with glioblastoma; set-up: species or system mouse; settings: no blocking, 60 min postinjection, gamma counting, mean, n=7 ([18F]FNA-N-CooP), n=4 ([18F]FNA)
[6] = PET, glioblastoma mice, no blocking, mean ± SD, n = 4
[7] = PET, no blocking, single mouse (one of two)

For `Cc1[nH]nc(C(F)(F)F)c1Cc1sc2c(c1C(=O)N1C[C@](C)(O)CO1)c(=O)n(C)c(=O)n2C(C)C` [AZD3965], the “reduction of glioblastoma uptake of [^18F]FNA” value [1] is listed as 76%.

For `O=C(O)c1ccc([18F])nc1` [[^18F]FNA, 6-[^18F]fluoronicotinic acid, reference compound], the “tumor-to-brain ratio (TBR)” value [2, 6] is listed as 1.51 ± 0.08, the “SUV in healthy brain” value [2, 6] is listed as 0.59 ± 0.05 and the in vivo stability [3] is listed as “stable in vivo”.

For FB-CGLSGLGVA-NH2 [[^18F]FB-N-CooP], the TBR [2, 7] was 1.28 and the “tumor SUV” value [2, 7] was 0.16.

In the case of FNA-CGLSGLGVA-NH2 [[^18F]FNA-N-CooP], the in vivo stability [4] is reported as “not stable in vivo”, the “%ID/g Kidney” value [5] is reported as 8.88 ± 6.16 %ID/g and the “%ID/g Urine” value [5] is reported as 772.29 ± 373.58 %ID/g. The “SUV in tumor, blocking with AZD3965” value ([2]; AZD3965 1.1 mg/kg i.v. 15 min before tracer, single mouse (one of two)) was 0.17 and the “SUV in healthy brain” value [2, 6] was 0.11 ± 0.02.

Reference: article PMC12238435 (EJNMMI Radiopharmacy and Chemistry, 2025)
